One test deals with Listeria monocytogenes. Description: Bacteriostatic activity against Listeria monocytogenes ATCC 19115 after 20 hrs by broth microdilution method. It is filed as functional. The following applies: ATCC 19115, 20 h. In a few lines:
(§1)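 MIC by broth microdilution across 128 to 1 μg/mL in 96-well plates, 37 °C for at least 20 h. MIC is the lowest concentration with no visible growth.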

Test [1] deals with Staphylococcus aureus. The experiment in a line: Antibacterial activity against Staphylococcus aureus assessed as growth inhibition at 16 ug/ml after 24 hrs. It is filed as functional, organism-based. Summed up:
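S. aureus grown in Mueller Hinton Broth to early exponential phase, then exposed to compound (16 μg/mL; DMSO stocks 10 mg/mL) or DMSO in duplicate, 37 °C for 24 h. OD600 read; percent normalized OD600 = (X − media blank)/(DMSO control − media blank) × 100.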

The test system of test [2] is Enterococcus faecalis. The experiment in a line: Bacteriostatic activity against Enterococcus faecalis ATCC 29212 after 20 hrs by broth microdilution method. It is filed as functional. The following applies: ATCC 29212, 20 h. In a few lines:
(§2)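 Broth microdilution MIC over 128 to 1 μg/mL, run alongside methicillin, linezolid and vancomycin. MIC taken as the lowest concentration with no visible growth.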

Test [3] concerns Staphylococcus aureus. Description: Bacteriostatic activity against methicillin-resistant Staphylococcus aureus ATCC 33592 after 20 hrs by broth microdilution method. It is filed as functional. To be noted: ATCC 33592, 20 h. Summed up:
as §2

Test [4] has as its system Enterococcus faecalis. Description: Bacteriostatic activity against vancomycin-resistant Enterococcus faecalis ATCC 51575 after 20 hrs by broth microdilution method. The following applies: ATCC 51575, 20 h. It is filed as functional. In a few lines:
as §2

The test system of test [5] is Staphylococcus aureus. The experiment in a line: Bacteriostatic activity against Staphylococcus aureus ATCC 25923 after 20 hrs by broth microdilution method. To be noted: ATCC 25923, 20 h. It is filed as functional. Summed up:
as §2

A further test has as its system Pseudomonas aeruginosa. The experiment in a line: Bacteriostatic activity against Pseudomonas aeruginosa ATCC 15442 after 20 hrs by broth microdilution method. It is filed as functional. In a few lines: as §1
The next test concerns Acinetobacter baumannii. Description: Bacteriostatic activity against Acinetobacter baumannii ATCC 19606 after 20 hrs by broth microdilution method. The following applies: ATCC 19606 = CIP 70.34 = JCM 6841. It is filed as functional. In a few lines: as §1
For a further test, the system named is Klebsiella pneumoniae. Description: Bacteriostatic activity against Klebsiella pneumoniae BAA 1706 after 20 hrs by broth microdilution method. It is filed as functional. In a few lines:
as §1

Test [6] deals with Escherichia coli. Description: Bacteriostatic activity against AcrAB-tolC deficient Escherichia coli JW5503-1 after 20 hrs by broth microdilution method. It is filed as functional. To be noted: JW5503-1, 20 h. In a few lines:
as §1

Test [7] has as its system Escherichia coli. The experiment in a line: Bacteriostatic activity against Escherichia coli BW25113 after 20 hrs by broth microdilution method. It is filed as functional. To be noted: BW25113, 20 h. Summed up:
as §1

In brackets after ≈: the same amount, converted by molar mass. Activity calls are given as the source filed them. No cut-off for these calls is given here.

For the molecule `CN(C)S(=O)(=O)c1ccc(C(=O)Nc2nnc(-c3ccc(Cl)cc3)o2)cc1`, the MIC was determined as 64 mg/L (≈ 157 µM) in the test on Listeria monocytogenes; 64 mg/L (≈ 157 µM) in the test on Enterococcus faecalis [2]; 32 mg/L (≈ 78.7 µM) in the test on Staphylococcus aureus [3]; 64 mg/L (≈ 157 µM) with Enterococcus faecalis [4]; 64 mg/L (≈ 157 µM) in the test with Staphylococcus aureus [5]. In the test on Staphylococcus aureus [1], the “growth inhibition (GI)” value is “Active”.

As for `COc1cccc(-c2nnc(NC(=O)c3ccc(S(=O)(=O)N(C)CC4CCCO4)cc3)o2)c1` (stereo not given), the MIC with Listeria monocytogenes, with Enterococcus faecalis [2], in the test on Staphylococcus aureus [3], against Enterococcus faecalis [4] and against Staphylococcus aureus [5] was 32 mg/L (≈ 67.7 µM) throughout. In addition, the “growth inhibition (GI)” value with Staphylococcus aureus [1] was “Active”.

Regarding `C[C@@H]1C[C@H](C)CN(S(=O)(=O)c2ccc(-c3nnc(-c4cccs4)o3)cc2)C1`, in the test with Staphylococcus aureus [1], the “growth inhibition (GI)” value is “inactive”.

Turning to `C[C@@H]1C[C@H](C)CN(S(=O)(=O)c2ccc(C(=O)Nc3nnc(-c4cccs4)[nH]3)cc2)C1`, in the test on Staphylococcus aureus [1], the “growth inhibition (GI)” value is “inactive”.

Turning to `O=C(Nc1nnc(-c2ccc(Cl)cc2)o1)c1ccc(S(=O)(=O)NC2CC2)cc1`, the MIC in the test on Listeria monocytogenes stood at 16 mg/L (≈ 38.2 µM); in the test on Enterococcus faecalis [2], 32 mg/L (≈ 76.4 µM); in the test with Staphylococcus aureus [3] it was 16 mg/L (≈ 38.2 µM); against Enterococcus faecalis [4], 16 mg/L (≈ 38.2 µM); against Staphylococcus aureus [5] it was 16 mg/L (≈ 38.2 µM). The “growth inhibition (GI)” value in the test on Staphylococcus aureus [1] was “Active”.

Turning to `CCOC(=O)c1nnc(NC(=O)c2ccc(S(=O)(=O)N3C[C@H](C)C[C@H](C)C3)cc2)o1`, the “growth inhibition (GI)” value in the test on Staphylococcus aureus [1] is “inactive”.

On to `C[C@@H]1CN(S(=O)(=O)c2ccc(C(=O)Nc3nnc(-c4cccs4)o3)cc2)C[C@H](C)O1`, for which, in the test on Staphylococcus aureus [1], the “growth inhibition (GI)” value was “inactive”.

In the case of `O=C(Nc1nnc(-c2ccc(Cl)cc2)o1)c1ccc(S(=O)(=O)N2CCCC2)cc1`, the MIC was 16 mg/L (≈ 37 µM) in the test on Listeria monocytogenes; 16 mg/L (≈ 37 µM) in the test with Enterococcus faecalis [2]; 8 mg/L (≈ 18.5 µM) against Staphylococcus aureus [3]; 16 mg/L (≈ 37 µM) against Enterococcus faecalis [4]; 16 mg/L (≈ 37 µM) in the test with Staphylococcus aureus [5]. In addition, in the test on Staphylococcus aureus [1], the “growth inhibition (GI)” value is “Active”.

Take COLISTIN: the MIC against Pseudomonas aeruginosa, in the test with Acinetobacter baumannii and against Klebsiella pneumoniae was less than 1 mg/L throughout.

As to `CN(CC1CCCO1)S(=O)(=O)c1ccc(C(=O)Nc2nnc(-c3ccccc3)o2)cc1` (stereo not given), the “growth inhibition (GI)” value in the test on Staphylococcus aureus [1] was “Active”.

In the case of `O=C(Nc1nnc(-c2cccs2)o1)c1ccc(S(=O)(=O)N2CCCCC2)cc1`, the MIC with Listeria monocytogenes was found to be 32 mg/L (≈ 76.5 µM); in the test with Enterococcus faecalis [2] it was 16 mg/L (≈ 38.2 µM); against Staphylococcus aureus [3], 32 mg/L (≈ 76.5 µM); in the test on Enterococcus faecalis [4] it was 64 mg/L (≈ 153 µM); in the test with Staphylococcus aureus [5], 32 mg/L (≈ 76.5 µM). In addition, the “growth inhibition (GI)” value in the test on Staphylococcus aureus [1] is “Active”.

Turning to `O=C(Nc1nnc(-c2ccco2)o1)c1ccc(S(=O)(=O)N2CCOCC2)cc1`, the “growth inhibition (GI)” value in the test on Staphylococcus aureus [1] is “inactive”.

Regarding `C[C@@H]1C[C@H](C)CN(S(=O)(=O)c2ccc(C(=O)Nc3nnc(-c4ccc([N+](=O)[O-])cc4)o3)cc2)C1` (mixture of isomers), the MIC with Listeria monocytogenes was 32 mg/L; in the test on Enterococcus faecalis [2] it was 64 mg/L; with Staphylococcus aureus [3], 16 mg/L; with Enterococcus faecalis [4] it was 32 mg/L; in the test on Staphylococcus aureus [5], 32 mg/L. For the same molecule, the “growth inhibition (GI)” value with Staphylococcus aureus [1] is “Active”.

Regarding `C[C@@H]1C[C@H](C)CN(S(=O)(=O)c2ccc(C(=O)Nc3nnc(-c4cccc(C#N)c4)o3)cc2)C1` (mixture of isomers), the minimum inhibitory concentration (MIC) against Listeria monocytogenes is 8 mg/L; against Enterococcus faecalis [2], 32 mg/L; against Staphylococcus aureus [3] it was 8 mg/L; with Enterococcus faecalis [4], 16 mg/L; in the test with Staphylococcus aureus [5], 16 mg/L. Also, the “growth inhibition (GI)” value in the test on Staphylococcus aureus [1] is “Active”.

`CC1CCCCN1S(=O)(=O)c1ccc(C(=O)Nc2nnc(-c3cccs3)o2)cc1` (stereo not given): the MIC was 16 mg/L (≈ 37 µM) against Listeria monocytogenes; 16 mg/L (≈ 37 µM) against Enterococcus faecalis [2]; 8 mg/L (≈ 18.5 µM) in the test with Staphylococcus aureus [3]; 16 mg/L (≈ 37 µM) against Enterococcus faecalis [4]; 8 mg/L (≈ 18.5 µM) with Staphylococcus aureus [5]. For the same molecule, in the test with Staphylococcus aureus [1], the “growth inhibition (GI)” value is “Active”.

Take `CCN(CC)S(=O)(=O)c1ccc(C(=O)Nc2nnc(-c3ccc(Cl)cc3)o2)cc1`: the minimum inhibitory concentration (MIC) in the test with Listeria monocytogenes amounted to 16 mg/L (≈ 36.8 µM); with Enterococcus faecalis [2], 32 mg/L (≈ 73.6 µM); against Staphylococcus aureus [3], 16 mg/L (≈ 36.8 µM); in the test with Enterococcus faecalis [4] it was 16 mg/L (≈ 36.8 µM); with Staphylococcus aureus [5] it was 16 mg/L (≈ 36.8 µM). In addition, the “growth inhibition (GI)” value in the test with Staphylococcus aureus [1] is “Active”.

For `C[C@@H]1C[C@H](C)CN(S(=O)(=O)c2ccc(C(=O)Nc3nnc(-c4ccc(Cl)cc4)o3)cc2)C1` (mixture of isomers), the minimum inhibitory concentration (MIC) is 2 mg/L against Listeria monocytogenes; 4 mg/L in the test on Enterococcus faecalis [2]; 1 mg/L against Staphylococcus aureus [3]; 2 mg/L against Enterococcus faecalis [4]; 2 mg/L against Staphylococcus aureus [5]. Moreover, the “growth inhibition (GI)” value in the test with Staphylococcus aureus [1] was “Active”.

On to `CC[C@H]1OC(=O)[C@H](C)[C@@H](O[C@H]2C[C@@](C)(OC)[C@@H](O)[C@H](C)O2)[C@H](C)[C@@H](O[C@@H]2O[C@H](C)C[C@H](N(C)C)[C@H]2O)[C@](C)(O)C[C@@H](C)C(=O)[C@H](C)[C@@H](O)[C@]1(C)O` [ERYTHROMYCIN], for which the minimal inhibitory concentration (MIC) is no more than 1 mg/L against Escherichia coli [6] and 32 mg/L (≈ 43.6 µM) in the test on Escherichia coli [7].

As to `C[C@@H]1C[C@H](C)CN(S(=O)(=O)c2ccc(C(=O)Nc3nnc(C4CCCO4)o3)cc2)C1` (stereo not given in full), in the test with Staphylococcus aureus [1], the “growth inhibition (GI)” value was “inactive”.

Turning to `C[C@@H]1C[C@H](C)CN(S(=O)(=O)c2ccc(C(=O)Nc3nnc(-c4ccc(Br)cc4)o3)cc2)C1` (mixture of isomers), the minimal inhibitory concentration (MIC) in the test on Listeria monocytogenes stood at 4 mg/L; against Enterococcus faecalis [2] it was 4 mg/L; in the test with Staphylococcus aureus [3] it was 4 mg/L; in the test with Enterococcus faecalis [4], 4 mg/L; against Staphylococcus aureus [5], 2 mg/L. Moreover, the “growth inhibition (GI)” value with Staphylococcus aureus [1] was “Active”.

For `O=C(Nc1nnc(-c2cccs2)o1)c1ccccc1`, the “growth inhibition (GI)” value with Staphylococcus aureus [1] is “inactive”.

Regarding `C[C@@H]1C[C@H](C)CN(S(=O)(=O)c2ccc(C(=O)Nc3nnc(-c4ccc(F)cc4)o3)cc2)C1` (mixture of isomers), the MIC in the test with Listeria monocytogenes, in the test with Enterococcus faecalis [2], in the test on Staphylococcus aureus [3], against Enterococcus faecalis [4] and against Staphylococcus aureus [5] was 4 mg/L in each case. Moreover, the “growth inhibition (GI)” value in the test on Staphylococcus aureus [1] was “Active”.

With `CN(C)S(=O)(=O)c1ccc(C(=O)Nc2nnc(-c3ccc(F)cc3)o2)cc1`, the MIC worked out at 32 mg/L (≈ 82 µM) against Listeria monocytogenes; 32 mg/L (≈ 82 µM) in the test on Enterococcus faecalis [2]; 16 mg/L (≈ 41 µM) against Staphylococcus aureus [3]; 32 mg/L (≈ 82 µM) against Enterococcus faecalis [4]; 16 mg/L (≈ 41 µM) against Staphylococcus aureus [5]. Further, in the test on Staphylococcus aureus [1], the “growth inhibition (GI)” value was “Active”.

In the case of `COc1cccc(OC)c1C(=O)N[C@@H]1C(=O)N2[C@@H]1SC(C)(C)[C@@H]2C(=O)O` [METHICILLIN], the minimum inhibitory concentration (MIC) in the test on Staphylococcus aureus [3] was greater than 128 mg/L; against Staphylococcus aureus [5] it was 2 mg/L (≈ 5.26 µM).

Consider `C#CCNS(=O)(=O)c1ccc(C(=O)Nc2nnc(-c3ccc(Cl)cc3)o2)cc1`, for which the MIC was determined as 64 mg/L (≈ 154 µM) in the test with Listeria monocytogenes; 64 mg/L (≈ 154 µM) against Enterococcus faecalis [2]; 32 mg/L (≈ 76.8 µM) in the test with Staphylococcus aureus [3]; 64 mg/L (≈ 154 µM) against Enterococcus faecalis [4]; 64 mg/L (≈ 154 µM) in the test with Staphylococcus aureus [5]. In the test with Staphylococcus aureus [1], the “growth inhibition (GI)” value is “Active”.

As for `COc1ccc(-c2nnc(NC(=O)c3ccc(S(=O)(=O)N4C[C@H](C)C[C@H](C)C4)cc3)o2)cc1` (mixture of isomers), the minimal inhibitory concentration (MIC) against Listeria monocytogenes, against Enterococcus faecalis [2], in the test on Staphylococcus aureus [3], in the test with Enterococcus faecalis [4] and in the test on Staphylococcus aureus [5] was 4 mg/L in each case. For the same molecule, the “growth inhibition (GI)” value in the test on Staphylococcus aureus [1] is “Active”.

(Values after ChEMBL document CHEMBL4152323, “N-(1,3,4-oxadiazol-2-yl)benzamide analogs, bacteriostatic agents against methicillin- and vancomycin-resistant bacteria” (Eur J Med Chem, 2018).)
